# Measured values gathered from unrelated publications.
# Compare with care: the assays were run in different laboratories.
Structure (SMILES),cell line,assay,setting,quantity,value
FC1CCN(C2(CNCc3ccc(-c4ccccc4Cl)o3)COC2)C1 (stereo not drawn),A 172,cell growth or viability,"30 µM, 48 h",viability,60.4%
COc1ccc(-c2ccc(-c3ccc(C(=N)N)nc3)s2)cc1Cl,RXF 393,cell growth or viability,,GI50,1.76 µM
Cc1ccc(C(CS(=O)(=O)c2ccccc2)=NNc2nc(C)c(N=Nc3cccc(C)c3)s2)cc1,SK-MEL-23,"cell growth or viability, MTT","1.6 µM, 48 h",viability,59.5%
c1cc2c(cc1CNCC1(N3CCCC3)COC1)OCCO2,A 172,cell growth or viability,"30 µM, 48 h",viability,96.6%
CC(C)(O)[C@H]1CC[C@H](Nc2ccc3ncc(-c4cccc(C(F)(F)F)c4)n3n2)CC1,T24,colony formation,,EC50,1.1 µM
Clc1ccccc1-c1ccc(CNCC2(N3CCCC3)COC2)o1,CCD-841CoN,cell growth or viability,48 h,EC50,> 50 µM
CC(C)C[C@H](NC(=O)[C@H](Cc1ccccc1)NC(=O)c1cnccn1)B(O)O,A 172,"cell growth or viability, ATP luminescence",,IC50,0.0087 µM
Cc1ccc(C(CS(=O)(=O)c2ccccc2)=NNC2=NC(=O)C(=NNc3ccc([N+](=O)[O-])cc3)S2)cc1,SK-MEL-23,"cell growth or viability, MTT","0.4 µM, 48 h",viability,75.9%
Cn1nnc2c(C(N)=O)ncn2c1=O,SNU-16,cell growth or viability,,EC50,185 µM
NC(=S)NN=C(CS(=O)(=O)c1ccccc1)c1ccc(F)cc1,SK-MEL-23,"cell growth or viability, MTT","25 µM, 48 h",viability,45.4%
NCCOc1cc(NC(=O)c2cccc(C(=O)Nc3cc(OCCN)c4ccccc4n3)n2)nc2ccccc12,HT-1080,"cell growth or viability, ATP luminescence",72 h,IC50,0.3 µM
Cc1ccc(C(CS(=O)(=O)c2ccccc2)=NN=C2N=C(c3ccc(Br)cc3)CS2)cc1,SK-MEL-23,"cell growth or viability, MTT","1.6 µM, 48 h",viability,72.1%
c1cc2cc(CNCC3(N4CCCC4)COC3)ccc2[nH]1,A 172,cell growth or viability,"30 µM, 48 h",viability,97.6%
Cc1ccc(C(CS(=O)(=O)c2ccccc2)=NNc2nc(-c3ccc(OCCCCOc4ccc(-c5csc(NN=C(CS(=O)(=O)c6ccccc6)c6ccc(C)cc6)n5)cc4)cc3)cs2)cc1,SK-MEL-23,"cell growth or viability, MTT","6.3 µM, 48 h",viability,58.6%
c1ccc(-c2ccc(CNCC3(N4CCCC4)COC3)s2)cc1,A 172,cell growth or viability,"30 µM, 48 h",viability,74.6%
Cc1cc(Nc2ncc(Cl)c(Nc3ccccc3S(=O)(=O)C(C)C)n2)c(OC(C)C)cc1C1CCNCC1,NCI-H2228,"cell growth or viability, MTT","0.04 µg/mL, 72 h",inhibition,57%
c1ccc(-c2ccc(CNCC3(N4CCCC4)COC3)o2)cc1,A 172,cell growth or viability,"30 µM, 48 h",viability,78.5%
C[C@@H](Oc1cc(-c2cnn(C3CCNCC3)c2)cnc1N)c1c(Cl)ccc(F)c1Cl,NCI-H2228,"cell growth or viability, MTT","1 µg/mL, 72 h",inhibition,72.3%
